{"source": "ChEMBL document CHEMBL5338772", "about": "“Stereochemical Control of Splice Modulation in FD-895 Analogues” (J Med Chem, 2023)", "key": {"[1]": {"assay": "Cytotoxicity against human HCT-116 cells assessed as cell growth inhibition incubated for 72 hrs by MTS assay", "format": "toxicity, cell-based", "in_short": "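HCT-116 cells (ATCC; split every other day, no more than five generations, mycoplasma-tested) plated at 5 × 10³ cells/well in supplemented McCoy's 5a and grown 24 h at 37 °C, 5% CO₂. Compound added from DMSO (0.5% DMSO final) for 72 h. Cells washed with PBS, MTS reagent added for 2 h at 37 °C, A490 read against A690. GI₅₀ fitted from dose curves of 3 biological replicates.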"}, "SF3A1 pre-mRNA [2]": {"tested_on": "SF3A1 pre-mRNA", "assay": "Modulation of splicing in SF3A1 pre-mRNA in human HCT-116 cells assessed as intron 6 retention level at 2.6 uM incubated for 4 hrs by qRT-PCR analysis", "format": "functional, cell-based", "settings": "filed as modulator"}, "HCT-116 [3]": {"tested_on": "HCT-116", "assay": "Cytotoxicity against human HCT-116 cells assessed as reduction in cell viability at 500 nM incubated for 24 hrs by MTS assay", "format": "toxicity, cell-based", "settings": "hct-116, 24 h, 0.5 µM", "in_short": "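HCT-116 cells plated at 5 × 10³ cells/well in supplemented McCoy's 5a and grown 24 h at 37 °C, 5% CO₂. Compound given at 500 nM, the top dose of the 24 h splicing series, in 0.5% DMSO for 24 h. Cells washed with PBS, MTS reagent added for 2 h at 37 °C, A490 read against A690.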"}, "HCT-116 [4]": {"tested_on": "HCT-116", "assay": "Downregulation of SF3 mRNA expression in human HCT-116 cells at 2.6 uM incubated for 4 hrs by qRT-PCR analysis", "format": "functional, cell-based"}, "HCT-116 [5]": {"tested_on": "HCT-116", "assay": "Cytotoxicity against human HCT-116 cells assessed as reduction in cell viability at 2.6 uM incubated for 4 hrs by MTS assay", "format": "toxicity, cell-based", "settings": "hct-116, 4 h"}, "SF3B2 pre-mRNA [6]": {"tested_on": "SF3B2 pre-mRNA", "assay": "Modulation of splicing in SF3B2 pre-mRNA in human HCT-116 cells assessed as intron 10 retention at 100 to 500 nM incubated for 24 hrs by qRT-PCR analysis", "format": "functional, cell-based", "settings": "dose 100-500 nM", "in_short": "(§1)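 HCT-116 cells in supplemented McCoy's 5a with 0.5% final DMSO were treated for 24 h at 100, 250 or 500 nM. Total RNA isolated and DNase-treated (1 µg). qPCR used 2.5 µM each primer on 5 ng cDNA, 40 cycles. Intron retention was computed by the 2^-CT method relative to GAPDH and expressed versus untreated cells set to 1.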"}, "SF3B2 pre-mRNA [7]": {"tested_on": "SF3B2 pre-mRNA", "assay": "Modulation of splicing in SF3B2 pre-mRNA in human HCT-116 cells assessed as intron 10 retention level at 2.6 uM incubated for 4 hrs by qRT-PCR analysis", "format": "functional, cell-based", "settings": "filed as modulator", "in_short": "as §1, with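 “5a, compound added from DMSO stock to a final” for “5a with”, “DMSO, 4” for “final DMSO were treated for 24”, “a single standardized concentration per analogue.” for “100, 250 or 500 nM.”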"}, "SF3B1 pre-mRNA [8]": {"tested_on": "SF3B1 pre-mRNA", "assay": "Modulation of splicing in SF3B1 pre-mRNA in human HCT-116 cells assessed as intron 13 retention level at 2.6 uM incubated for 4 hrs by qRT-PCR analysis", "format": "functional, cell-based", "settings": "filed as modulator", "in_short": "as §1, with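 “5a, compound added from DMSO stock to a final” for “5a with”, “DMSO, 4” for “final DMSO were treated for 24”, “a single standardized concentration per analogue.” for “100, 250 or 500 nM.”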"}, "HCT-116 [9]": {"tested_on": "HCT-116", "assay": "Downregulation of PLK-1 mRNA expression in human HCT-116 cells at 100 to 500 nM incubated for 24 hrs by qRT-PCR analysis", "format": "functional, cell-based", "settings": "dose 100-500 nM", "in_short": "(§2)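 HCT-116 cells in supplemented McCoy's 5a with 0.5% DMSO, treated 24 h at 100, 250 or 500 nM; untreated cells as control. Total RNA isolated, 1 µg DNase I-treated, reverse transcribed. qPCR on 5 ng cDNA with 2.5 µM each primer, 40 cycles of 95 °C 30 s, 55 °C 60 s, 72 °C 60 s. Splice-event primers for intron retention or exon skipping; SF2 primers measure total expression. 2^-CT method relative to GAPDH, untreated set at 1.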"}, "SF3A3 pre-mRNA [10]": {"tested_on": "SF3A3 pre-mRNA", "assay": "Modulation of splicing in SF3A3 pre-mRNA in human HCT-116 cells assessed as intron 5 retention at 100 to 500 nM incubated for 24 hrs by qRT-PCR analysis", "format": "functional, cell-based", "settings": "filed as modulator, dose 100-500 nM", "in_short": "as §2"}, "DNAJB1 pre-mRNA [11]": {"tested_on": "DNAJB1 pre-mRNA", "assay": "Modulation of splicing in DNAJB1 pre-mRNA in human HCT-116 cells assessed as intron 2 retention at 100 to 500 nM incubated for 24 hrs by qRT-PCR analysis", "format": "functional, cell-based", "settings": "dose 100-500 nM", "in_short": "as §2"}, "DNAJB1 pre-mRNA [12]": {"tested_on": "DNAJB1 pre-mRNA", "assay": "Modulation of splicing in DNAJB1 pre-mRNA in human HCT-116 cells assessed as intron 2 retention level at 2.6 uM incubated for 4 hrs by qRT-PCR analysis", "format": "functional, cell-based", "settings": "filed as modulator"}, "SF3A3 pre-mRNA [13]": {"tested_on": "SF3A3 pre-mRNA", "assay": "Modulation of splicing in SF3A3 pre-mRNA in human HCT-116 cells assessed as intron 5 retention level at 2.6 uM incubated for 4 hrs by qRT-PCR analysis", "format": "functional, cell-based", "settings": "filed as modulator"}, "HCT-116 [14]": {"tested_on": "HCT-116", "assay": "Effect on AURKA mRNA expression in human HCT-116 cells at 100 to 500 nM incubated for 24 hrs by qRT-PCR analysis", "format": "functional, cell-based", "settings": "dose 100-500 nM", "in_short": "as §2"}, "HCT-116 [15]": {"tested_on": "HCT-116", "assay": "Downregulation of SF2 mRNA expression in human HCT-116 cells at 100 to 500 nM incubated for 24 hrs by qRT-PCR analysis", "format": "functional, cell-based", "settings": "dose 100-500 nM", "in_short": "as §2"}, "DNAJB1 pre-mRNA [16]": {"tested_on": "DNAJB1 pre-mRNA", "assay": "Modulation of splicing in DNAJB1 pre-mRNA in human HCT-116 cells assessed as intron 2 retention level at 5.6 uM incubated for 4 hrs by qRT-PCR analysis", "format": "functional, cell-based", "settings": "filed as modulator"}, "SF3A1 pre-mRNA [17]": {"tested_on": "SF3A1 pre-mRNA", "assay": "Modulation of splicing in SF3A1 pre-mRNA in human HCT-116 cells assessed as intron 6 retention level at 5.6 uM incubated for 4 hrs by qRT-PCR analysis", "format": "functional, cell-based", "settings": "filed as modulator"}, "HCT-116 [18]": {"tested_on": "HCT-116", "assay": "Cytotoxicity against human HCT-116 cells assessed as reduction in cell viability at 5.6 uM incubated for 4 hrs by MTS assay", "format": "toxicity, cell-based", "settings": "hct-116, 4 h"}, "SF3A3 pre-mRNA [19]": {"tested_on": "SF3A3 pre-mRNA", "assay": "Modulation of splicing in SF3A3 pre-mRNA in human HCT-116 cells assessed as intron 5 retention level at 5.6 uM incubated for 4 hrs by qRT-PCR analysis", "format": "functional, cell-based", "settings": "filed as modulator"}, "SF3B1 pre-mRNA [20]": {"tested_on": "SF3B1 pre-mRNA", "assay": "Modulation of splicing in SF3B1 pre-mRNA in human HCT-116 cells assessed as intron 13 retention level at 5.6 uM incubated for 4 hrs by qRT-PCR analysis", "format": "functional, cell-based", "settings": "filed as modulator", "in_short": "as §1, with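 “5a, compound added from DMSO stock to a final” for “5a with”, “DMSO, 4” for “final DMSO were treated for 24”, “a single standardized concentration per analogue.” for “100, 250 or 500 nM.”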"}, "AURKA pre-mRNA": {"tested_on": "AURKA pre-mRNA", "assay": "Modulation of splicing in AURKA pre-mRNA in human HCT-116 cells assessed as effect on exon 4 skipping at 5.6 uM incubated for 4 hrs by qRT-PCR analysis", "format": "functional, cell-based", "settings": "filed as modulator"}, "SF3B2 pre-mRNA [21]": {"tested_on": "SF3B2 pre-mRNA", "assay": "Modulation of splicing in SF3B2 pre-mRNA in human HCT-116 cells assessed as intron 10 retention level at 5.6 uM incubated for 4 hrs by qRT-PCR analysis", "format": "functional, cell-based", "settings": "filed as modulator", "in_short": "as §1, with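 “5a, compound added from DMSO stock to a final” for “5a with”, “DMSO, 4” for “final DMSO were treated for 24”, “a single standardized concentration per analogue.” for “100, 250 or 500 nM.”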"}}, "note": "Active and inactive are the calls of the source. The rule behind the calls is not given here.", "data": [{"smiles": "CC[C@H](OC)[C@@H](C)[C@H]1O[C@@H]1[C@@H](O)[C@H](C)/C=C/C=C(\\C)[C@H]1OC(=O)C[C@@H](O)CC[C@@](C)(O)[C@@H](OC(C)=O)/C=C/[C@@H]1C", "values": [{"measurement": "GI50 at 72 h", "setting": "[1]", "value": 143, "unit": "nM"}, {"measurement": "Activity", "setting": "SF3A1 pre-mRNA [2]", "value": "> 3"}, {"measurement": "Activity", "setting": "HCT-116 [3]", "value": "Non-Toxic"}, {"measurement": "Activity", "setting": "HCT-116 [4]", "value": "Active"}, {"measurement": "Activity", "setting": "HCT-116 [5]", "value": "Non-Toxic"}, {"measurement": "Activity", "setting": "SF3B2 pre-mRNA [6]", "value": "inactive"}, {"measurement": "Activity", "setting": "SF3B2 pre-mRNA [7]", "value": "> 3"}, {"measurement": "Activity", "setting": "SF3B1 pre-mRNA [8]", "value": "< 3"}, {"measurement": "Activity", "setting": "HCT-116 [9]", "value": "Active"}, {"measurement": "Activity", "setting": "SF3A3 pre-mRNA [10]", "value": "Active"}, {"measurement": "Activity", "setting": "DNAJB1 pre-mRNA [11]", "value": "inactive"}, {"measurement": "Activity", "setting": "DNAJB1 pre-mRNA [12]", "value": "> 3"}, {"measurement": "Activity", "setting": "SF3A3 pre-mRNA [13]", "value": "< 3"}, {"measurement": "Activity", "setting": "HCT-116 [14]", "value": "Active"}, {"measurement": "Activity", "setting": "HCT-116 [15]", "value": "inactive"}]}, {"smiles": "CC[C@@H](OC)[C@H](C)[C@H]1O[C@@H]1[C@@H](O)[C@H](C)/C=C/C=C(\\C)[C@H]1OC(=O)C[C@H](O)CC[C@@](C)(O)[C@@H](OC(C)=O)/C=C/[C@@H]1C", "values": [{"measurement": "Activity", "setting": "DNAJB1 pre-mRNA [16]", "value": "> 3"}, {"measurement": "GI50 at 72 h", "setting": "[1]", "value": 285, "unit": "nM"}, {"measurement": "Activity", "setting": "SF3A1 pre-mRNA [17]", "value": "> 3"}, {"measurement": "Activity", "setting": "HCT-116 [3]", "value": "Non-Toxic"}, {"measurement": "Activity", "setting": "HCT-116 [18]", "value": "Non-Toxic"}, {"measurement": "Activity", "setting": "SF3A3 pre-mRNA [19]", "value": "< 3"}, {"measurement": "Activity", "setting": "SF3B1 pre-mRNA [20]", "value": "< 3"}, {"measurement": "Activity", "setting": "AURKA pre-mRNA", "value": "Active"}, {"measurement": "Activity", "setting": "SF3B2 pre-mRNA [21]", "value": "> 3"}]}]}
